Measurements from different studies.
pEC50, pIC50: −log10 of the molar value.
Organism: Severe acute respiratory syndrome coronavirus 2

| SMILES | assay | system | setting | quantity | result |
| --- | --- | --- | --- | --- | --- |
| OCCN1CCN(CCCN2c3ccccc3C=Cc3ccccc32)CC1 | viral replication | Vero C1008 |  | pIC50 | 5.00 |
| CCOC(=O)c1ncc2[nH]c3cccc(OC(C)C)c3c2c1C | viral replication, inhibitor | Vero C1008 | 1 µM | inhibition | 40.6% |
| C=C[C@@](C)(/C=C/c1ccc(O)cc1)CCC=C(C)C | cytopathic effect | Vero C1008 | 25 µM | inhibition | 0% |
| CN(CCc1ccc(Cl)c(Cl)c1)CCN1CCCC1 | viral replication, inhibitor | A549-ACE2 |  | pIC50 | 5.83 |
| OC(CNCC(O)C1CCc2cc(F)ccc2O1)C1CCc2cc(F)ccc2O1 (stereo not shown) | viral replication, inhibitor | Huh-7 |  | pIC50 | < 5.70 |
| [2H]C([2H])(c1cc(F)c(F)cc1F)n1c(=O)n(Cc2ncn(C)n2)c(=O)[nH]/c1=N\c1cc2cn(C)nc2cc1Cl | viral replication, inhibitor, qPCR |  | 48 h | pEC50 | 7.62 |
| CCCN(CCC)CCc1ccc(OC)c(OCCc2ccccc2)c1 | viral replication | Vero C1008 |  | pIC50 | 5.41 |
| O=C(O[C@@H]1Cc2c(O)cc(O)cc2O[C@@H]1c1cc(O)c(O)c(O)c1)c1cc(O)c(O)c(O)c1 | cytopathic effect, inhibitor | Vero C1008 | 3.125 µM | inhibition | 0% |
| Cn1c(C(=O)Nc2ccc3c(c2)OCCO3)cc2c(=O)n3ccccc3nc21 | viral replication | Vero | 1 nM | inhibition | 5.41% |
| CCCCCN(C(=O)NC)c1ccc2nc(CCCC)n(Cc3ccc(NC(=O)c4c(Cl)ccc(Cl)c4C(=O)O)cc3)c2c1 | viral replication, inhibitor | Vero C1008 | 1 µM | inhibition | 44.5% |
| CCN(CCO)CCCC(C)Nc1ccnc2cc(Cl)ccc12 (stereo not shown) | viral replication, inhibitor | Huh-7 |  | pIC50 | < 5.70 |
| CCC(CC)COC(=O)[C@H](C)N[P@](=O)(OC[C@H]1O[C@@](C#N)(c2ccc3c(N)ncnn23)[C@H](O)[C@@H]1O)Oc1ccccc1 | viral replication | Vero | 10 nM | inhibition | 53.8% |
| N#Cc1ccc2[nH]cc(CCCCN3CCN(c4ccc5oc(C(=N)Cl)cc5c4)CC3)c2c1 | viral replication, inhibitor | Huh-7 |  | pIC50 | < 5.70 |
| Cc1ccc(NC(=O)c2cc3c(=O)n4cccc(C)c4nc3n2C)cc1Cl | viral replication | Vero | 10 µM | inhibition | 94.8% |
| COc1ccc2c(c1)c(CC(=O)O)c(C)n2C(=O)c1ccc(Cl)cc1 | plaque formation | Vero C1008 |  | pEC50 | ~4.00 |
| CC(C)(C)[C@]1(O)CCN2C[C@@H]3c4ccccc4CCc4cccc(c43)[C@H]2C1 | viral replication | Vero C1008 |  | pIC50 | 5.18 |
| Cc1cc(NC(=O)c2cc3c(=O)n4cccc(C)c4nc3n2C)ccc1Br | viral replication | Vero | 1 µM | inhibition | 74.7% |

| SMILES | assay | system | setting | quantity | result |
| --- | --- | --- | --- | --- | --- |
| CC(C)=CCc1c(O)ccc(C(=O)/C=C/c2ccc(O)cc2)c1O | cytopathic effect | Vero C1008 | 12.5 µM | inhibition | 0% |
| CC(=O)[C@H]1CC[C@H]2[C@@H]3CCC4=CC(=O)CC[C@]4(C)[C@H]3CC[C@]12C | viral replication | Vero C1008 |  | pIC50 | 5.03 |
| CCC(CC)COC(=O)[C@H](C)N[P@](=O)(OC[C@H]1O[C@@](C#N)(c2ccc3c(N)ncnn23)[C@H](O)[C@@H]1O)Oc1ccccc1 | viral replication, inhibitor | Vero C1008 |  | pEC50 | > 4.00 |
| CN[C@@H](C)C(=O)N[C@H](C(=O)N1CCC[C@H]1C(=O)Nc1sc(-c2ncco2)nc1-c1ccccc1)C1CCCCC1 | viral replication, inhibitor | Vero C1008 | 1 µM | inhibition | 42.2% |
| CN(C)CCC=C1c2ccccc2CCc2ccccc21 | viral replication | Vero C1008 |  | pIC50 | 5.55 |
| c1ccc([C@H]2CN3CCSC3=N2)cc1 | viral replication, inhibitor | Huh-7 |  | pIC50 | < 5.70 |
| O=C(Nc1ccccc1F)c1cc2c(=O)n3ccccc3nc2n1Cc1ccccc1 | viral replication | Vero | 1 nM | inhibition | 12.3% |
| CCCCCCCCCCCCCCCCCCOC[C@H](COP(=O)(O)OC[C@H]1O[C@@](C#N)(c2ccc3c(N)ncnn23)[C@H](O)[C@@H]1O)OCc1ccccc1 | viral replication, inhibitor, qPCR | Vero C1008 |  | pEC50 | 6.85 |
| COc1ccc(C[C@@H]2c3cc(Oc4cc(C[C@@H]5c6cc(O)c(OC)cc6CCN5C)ccc4O)c(OC)cc3CCN2C)cc1 | cytopathic effect, inhibitor | Vero C1008 | 50 µM | inhibition | 66.7% |
| CCC(CC)COC(=O)[C@H](C)N[P@](=O)(OC[C@H]1O[C@@](C#N)(c2ccc3c(N)ncnn23)[C@H](O)[C@@H]1O)Oc1ccccc1 | viral replication, inhibitor, qPCR | Vero C1008 | 48 h | EC90 | 7.05 µM |
| O=C(/C=C/c1ccc(O)c(O)c1/C=C/c1ccc(O)c(O)c1)O[C@H](Cc1ccc(O)c(O)c1)C(=O)O | cytopathic effect, inhibitor | Vero C1008 | 0.7812 µM | inhibition | 0% |
| CCc1ccc(NC(=O)c2cc3c(=O)n4ccccc4nc3n2C)cc1 | viral replication | Vero | 10 µM | inhibition | 95% |
| CN(C)CCCC1(c2ccc(F)cc2)OCc2cc(C#N)ccc21 (stereo not shown) | viral replication, inhibitor | A549-ACE2 |  | pIC50 | 5.48 |
| CCCCCCCCCCCCCCCCCCOCCOP(=O)(O)OC[C@H]1O[C@@](C#N)(c2ccc3c(N)ncnn23)[C@H](O)[C@@H]1O | viral replication, inhibitor, qPCR | Vero C1008 |  | pEC50 | 6.52 |
| Cn1c(C(=O)Nc2ccc(Cl)cc2)cc2c(=O)n3ccccc3nc21 | viral replication | Vero | 10 nM | inhibition | 8% |
| CC(/C=C/C=C(\C)c1cc(C(C)(C)C)cc(C(C)(C)C)c1)=C\C(=O)O | viral replication, inhibitor | Vero C1008 | 1 µM | inhibition | 61.6% |
| CN1CCN(C2=Nc3ccccc3Oc3ccc(Cl)cc32)CC1 | viral replication, inhibitor | Vero C1008 |  | pIC50 | 4.94 |
